Measurements: paper PMC11261619 (Journal of Agricultural and Food Chemistry, 2024)

Experiments:
[1] = target: T1, human OR11A1 (Homo sapiens, UniProt Q9GZK7); assay: cAMP luminescence; assay type: cell-based; details: for KFO screening signal on human OR11A1 relative to 3σ-threshold: each KFO 300 μmol/L, triplicate, normalized to response of OR11A1 to geosmin; for Concentration-dependent activation of OR11A1 (concentration–response validation): normalized to OR1A1 response to (R)-(−)-carvone (30 μmol/L), n = 3
T1 sequence (Q9GZK7 1-315): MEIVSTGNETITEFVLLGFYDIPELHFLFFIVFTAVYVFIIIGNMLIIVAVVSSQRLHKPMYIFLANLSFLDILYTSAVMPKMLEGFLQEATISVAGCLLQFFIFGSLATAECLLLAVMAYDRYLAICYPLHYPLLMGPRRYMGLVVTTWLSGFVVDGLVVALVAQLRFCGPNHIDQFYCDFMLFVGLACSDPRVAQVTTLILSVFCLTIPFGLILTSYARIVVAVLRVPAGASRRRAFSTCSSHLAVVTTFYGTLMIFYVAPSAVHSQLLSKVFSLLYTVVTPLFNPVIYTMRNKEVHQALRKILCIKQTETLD

[2] = target: T2, doOR11A1 (Dipodomys ordii, UniProt A0A1S3GF11); assay: cAMP luminescence; assay type: cell-based, Kangaroo rat (Dipodomys ordii)
T2 sequence (A0A1S3GF11 1-311): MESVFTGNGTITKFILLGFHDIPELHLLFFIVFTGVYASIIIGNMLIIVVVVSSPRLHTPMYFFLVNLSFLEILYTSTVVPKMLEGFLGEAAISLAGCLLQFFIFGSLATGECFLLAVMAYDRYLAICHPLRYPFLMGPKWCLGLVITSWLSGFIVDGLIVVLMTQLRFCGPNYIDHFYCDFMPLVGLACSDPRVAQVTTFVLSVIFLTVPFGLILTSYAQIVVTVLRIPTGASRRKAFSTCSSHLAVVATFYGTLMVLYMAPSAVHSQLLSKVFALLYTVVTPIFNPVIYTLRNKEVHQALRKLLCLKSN
In short: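 HEK-293 cells (DMEM, 4.5 g/L glucose, 10% FBS, 2 mM L-glutamine, penicillin/streptomycin; 37 °C, 5% CO2) co-transfected via ViaFect with the ortholog coding region in IL-6-HaloTag-pFN210A and pGloSensor-22F. Luminescence was averaged before and after odorant application, then baseline-subtracted and mock-subtracted. Responses were normalized to OR1A1 response to (R)-(−)-carvone (30 μmol/L). EC50 came from nonlinear sigmoidal regression; mean ± SD, n = 3–6 independent transfections.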

KFO screening signal on human OR11A1 relative to 3σ-threshold [1] | Concentration-dependent activation of OR11A1 (concentration–response validation) [1] | Sensitivity of kangaroo rat receptor compared to its human ortholog ([2]; doOR11A1 vs human OR11A1) | Sensitivities of OR11A1 homologues across species compared to the human receptor ([2]; homologues across species vs human OR11A1) | Efficacy of response to geosmin among OR11A1 orthologs ([2]; normalized to OR1A1 response to (R)-(−)-carvone (30 μmol/L)) | SMILES
reached the 3σ-threshold | could not be validated | – | – | – | CC12CCC(CC1)C(C)(C)O2 [1,8-cineol]
above the 3σ-threshold | could not be validated | – | – | – | C=Cc1ccc(O)cc1 [4-ethenylphenol]
above the 3σ-threshold | could not be validated | – | – | – | CCCCC(=O)OCC [ethyl pentanoate]
– | – | more than 100 fold | up to 100 fold | most effective responder | C[C@H]1CCC[C@@]2(C)CCCC[C@]12O [geosmin, (4S,4aS,8aR)-4,8a-dimethyloctahydronaphthalen-4a(2H)-ol]
reached the 3σ-threshold | could not be validated | – | – | – | CSCCCO [methionol, 3-(methylsulfanyl) Propanol (methionol)]
